Measured values collected from several papers.
Lines come from different studies, so protocols differ.
Target: Mitogen-activated protein kinase 13 (MAPK13, Homo sapiens, UniProt O15264)
Residues used in one study (O15264 1-365): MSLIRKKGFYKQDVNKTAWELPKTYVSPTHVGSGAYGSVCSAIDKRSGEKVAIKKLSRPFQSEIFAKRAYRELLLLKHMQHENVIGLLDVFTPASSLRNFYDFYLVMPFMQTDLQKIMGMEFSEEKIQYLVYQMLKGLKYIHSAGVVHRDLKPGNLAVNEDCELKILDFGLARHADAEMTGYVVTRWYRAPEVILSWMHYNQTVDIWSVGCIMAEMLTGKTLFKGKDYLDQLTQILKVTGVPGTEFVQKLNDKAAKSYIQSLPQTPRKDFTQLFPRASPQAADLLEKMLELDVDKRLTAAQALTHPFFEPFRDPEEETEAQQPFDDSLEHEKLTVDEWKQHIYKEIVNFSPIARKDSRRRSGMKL

Compound	assay	conditions	remaining binding
COc1cnc(Nc2cccc(S(N)(=O)=O)c2)nc1N1CCN(c2ccccc2)C(=O)C1	binding, competition with immobilised ligand	1 µM	95%
CN1CCN(c2cnc3c(C4CCN(C(=O)c5ccc(OC(F)(F)F)cc5N)CC4)ncnc3c2)CC1	cell-free assay, competition with immobilised ligand	1 µM	100%
C[C@@H]1CCN(c2nccc(-c3cnn4ncccc34)n2)C1	binding	1 µM	93%
Cc1cnc(Nc2ccc(C(=O)N3CCC(N4CCCC4)CC3)cc2)nc1-c1cc2ccccc2s1	binding, competition with immobilised ligand	1 µM	100%
CS(=O)(=O)N1CCCC(NC(=O)[C@H](CCC2CCCCC2)NC(=O)c2ccc(CNC(=O)c3cnc4ccccn34)cc2)C1 (stereo partly shown)	cell-free assay, competition with immobilised ligand	0.1 µM	100%
CCN1CCN(Cc2ccc(C(=O)Nc3ccc(C)c(Oc4ccc5c(c4)CC(=O)N5)c3)cc2C(F)(F)F)CC1	binding, competition with immobilised ligand	1 µM	100%
Cc1cc(NC(=O)c2cccc(S(F)(F)(F)(F)F)c2)cc(-n2ccn3nc(-c4cccnc4)cc23)c1	cell-free assay, competition with immobilised ligand	1 µM	79.6%
N[C@@H]1CCN(c2nccc(-c3cnn4ncccc34)n2)C1	binding	1 µM	100%
Nc1ncc2c(n1)-c1c([nH]c3ccc(C#CC4CC4)cc13)CCCC2	binding, competition with immobilised ligand	1 µM	100%
COc1cnc(Nc2cccc(S(N)(=O)=O)c2)nc1N1CCN(c2ccccc2)CC1	binding, competition with immobilised ligand	1 µM	100%
CN(CCCC(F)(F)F)c1nccc(-c2cnn3ncccc23)n1	binding	1 µM	100%
O=C(O)[C@H]1[C@H](Cn2nnc3ccccc3c2=O)CC[C@@H]1C(=O)c1ccc(OCCC2CCOCC2)cc1	cell-free assay, competition with immobilised ligand	1 µM	97%
c1cnn2ncc(-c3ccnc(N4CCC45COC5)n3)c2c1	binding	1 µM	78%
O=C(Nc1c[nH]nc1C(=O)NC1CCNCC1)c1cc(F)cc(F)c1	binding, competition with immobilised ligand	1 µM	92%
CN(C)c1nccc(-c2cnn3ncccc23)n1	binding	1 µM	100%
FC(F)(F)Oc1cccc(-c2cnc3ccc(-c4ccncc4)nn23)c1	cell-free assay, competition with immobilised ligand	5 µM	97%
Cc1cnn2ncc(-c3ccnc(N(C)C)n3)c2c1	binding	1 µM	100%
O=C(NCCCN1CCOCC1)c1ccc(Nc2nccc(-c3cc4ccccc4s3)n2)cc1	binding, competition with immobilised ligand	1 µM	100%
CN([C@@H]1CCc2c(CC(=O)O)c3cc(S(C)(=O)=O)ccc3n2C1)S(=O)(=O)c1ccc(F)cc1	cell-free assay, competition with immobilised ligand	1 µM	68%
O=C(c1ccc(Nc2ncc(Cl)c(-c3cc4ccccc4s3)n2)cc1)N1CCC(N2CCCC2)CC1	binding, competition with immobilised ligand	1 µM	100%
C[C@@]1(Cc2ccc(C#N)cc2)C(=O)N(c2cc(Cl)cc(Cl)c2)c2ncc(C(=O)NC3(c4nc(C5CCC5)no4)CC3)n21	cell-free assay, competition with immobilised ligand	1 µM	100%
C=CC(=O)N1CCC(C(=O)NCC(=O)N2CCN(c3nc(-c4cnc(N)nc4C(F)F)nc(N4CCOCC4)n3)CC2)CC1	binding, competition with immobilised ligand	1 µM	99%
